Laboratory results published in BindingDB's records for doi:10.1021/jm00053a001 (Merck Sharp and Dohme Research Laboratories, 1993).
Where a SMILES comes first, the peptide text is derived from it.

Assays:
Substance-K receptor = biological target: T1, Substance-K receptor (Rattus norvegicus, UniProt P16610); test: Inhibition of eledoisin binding to NK-2 receptor in rat vas deferens
T1 sequence (P16610 whole entry): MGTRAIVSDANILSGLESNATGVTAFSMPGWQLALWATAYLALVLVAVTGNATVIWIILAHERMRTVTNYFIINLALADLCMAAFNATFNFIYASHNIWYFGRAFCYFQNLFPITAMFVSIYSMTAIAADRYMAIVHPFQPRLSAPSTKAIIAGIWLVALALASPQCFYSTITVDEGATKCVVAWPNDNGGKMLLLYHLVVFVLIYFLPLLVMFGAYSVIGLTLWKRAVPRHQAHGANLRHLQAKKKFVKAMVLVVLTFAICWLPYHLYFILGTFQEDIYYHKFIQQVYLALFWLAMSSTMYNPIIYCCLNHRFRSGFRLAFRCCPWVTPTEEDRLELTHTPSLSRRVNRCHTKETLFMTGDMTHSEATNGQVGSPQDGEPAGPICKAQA
Method in brief: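 Vas deferens from Sprague-Dawley rats (200–300 g), electrically stimulated contractions with supramaximal rectangular bipolar pulses. Eledoisin log dose-response curves; antagonism taken from rightward shift. pA2 by Schild regression over three or more antagonist concentrations, or apparent pA2 from one antagonist concentration via the standard Schild equation assuming unit slope.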

Neuromedin-K receptor = biological target: T2, Neuromedin-K receptor (Rattus norvegicus, UniProt P16177); test: Tested for antagonist activity toward NK-3 receptor in rat portal vein against the agonist eledoisin (mean +/-, n=4)
T2 sequence (P16177 whole entry): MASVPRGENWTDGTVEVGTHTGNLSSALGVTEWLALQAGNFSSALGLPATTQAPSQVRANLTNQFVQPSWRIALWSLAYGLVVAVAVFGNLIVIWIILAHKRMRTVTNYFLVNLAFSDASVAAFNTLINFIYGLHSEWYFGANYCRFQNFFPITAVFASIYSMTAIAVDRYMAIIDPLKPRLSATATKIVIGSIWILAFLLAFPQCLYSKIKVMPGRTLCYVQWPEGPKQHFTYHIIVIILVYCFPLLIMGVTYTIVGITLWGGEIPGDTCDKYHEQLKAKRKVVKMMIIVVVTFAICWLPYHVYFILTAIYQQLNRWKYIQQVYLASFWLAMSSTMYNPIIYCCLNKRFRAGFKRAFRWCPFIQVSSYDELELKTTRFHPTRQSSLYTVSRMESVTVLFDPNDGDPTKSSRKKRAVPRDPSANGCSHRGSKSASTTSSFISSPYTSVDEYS
Method in brief: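 Rat portal vein longitudinal strips; frequency and amplitude of myogenic contractions recorded. Antagonist activity derived from rightward shift of eledoisin log dose-response curves. pA2 by Schild regression, least squares, three or more antagonist concentrations, or apparent pA2 at a single antagonist concentration assuming unit slope (mean of three or four observations).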

Substance-P receptor = Substance-P receptor (Cavia porcellus, UniProt P30547); test: Tested for antagonist activity toward NK-1 receptor in guinea pig ileum against the agonist eledoisin (mean +/-, n=4)
Method in brief: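 Guinea pig (male Dunkin-Hartley, 300–400 g) small-intestine longitudinal muscle, isometric contraction in Krebs-Henseleit at 37 °C with atropine, mepyramine, methysergide (each 5 μM) and indomethacin (1 μM). Antagonism measured as rightward shift of log dose-response curves to eledoisin. pA2 from Schild regression (least squares, three or more antagonist concentrations, three or more observations each), or apparent pA2 at a single concentration assuming unit slope (mean of 3–4 observations).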

Chain of Substance-P receptor (P30547 whole entry): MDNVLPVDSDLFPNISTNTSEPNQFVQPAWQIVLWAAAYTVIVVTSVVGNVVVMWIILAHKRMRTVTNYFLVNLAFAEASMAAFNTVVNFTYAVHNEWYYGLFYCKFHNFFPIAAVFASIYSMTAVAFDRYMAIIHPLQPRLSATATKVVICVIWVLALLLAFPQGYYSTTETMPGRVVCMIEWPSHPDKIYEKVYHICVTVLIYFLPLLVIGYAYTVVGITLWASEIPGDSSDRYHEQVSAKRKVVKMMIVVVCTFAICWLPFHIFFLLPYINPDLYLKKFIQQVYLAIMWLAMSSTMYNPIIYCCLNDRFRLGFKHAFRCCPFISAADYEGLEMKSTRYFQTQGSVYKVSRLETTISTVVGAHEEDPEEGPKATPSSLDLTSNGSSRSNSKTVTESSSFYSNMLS

Structure (SMILES)	Kd (Substance-K receptor) [µM]	Kd (Neuromedin-K receptor) [µM]	Kd (Substance-P receptor) [µM]
CSCC[C@H]1NC(=O)[C@H](CC(C)C)N2C=CC(NC(=O)[C@H](Cc3ccccc3)NC(=O)[C@@H](Cc3ccccc3)NC(=O)C(CCC(N)=O)NC1=O)C2=O (some centres not stated)	15.8		
CSCC[C@H]1NC(=O)[C@H](CC(C)C)NC(=O)[C@H]2CCCN2C(=O)[C@H](Cc2ccccc2)NC(=O)[C@@H](Cc2c[nH]c3ccccc23)NC(=O)[C@H](CCC(N)=O)NC1=O	20		
CSCC[C@H]1NC(=O)[C@H](CC(C)C)NC(=O)[C@@H]2CCCN2C(=O)[C@H](Cc2ccccc2)NC(=O)[C@@H](Cc2c[nH]c3ccccc23)NC(=O)[C@H](CCC(N)=O)NC1=O	15.8		

These reach a lower Kd (Substance-K receptor). Values come first.

Kd (Substance-K receptor) [µM]	Kd (Neuromedin-K receptor) [µM]	Kd (Substance-P receptor) [µM]	Structure (SMILES)
0.00794	7.94	2	CSCC[C@@H]1NC(=O)[C@H](CC(C)C)NC(=O)CNC(=O)[C@H](Cc2ccccc2)NC(=O)[C@H](Cc2c[nH]c3ccccc23)NC(=O)[C@H](CCC(N)=O)NC1=O (cyclo(FGLMQW))
0.631			CSCC[C@@H]1NC(=O)[C@H](CC(C)C)NC(=O)[C@H](Cc2ccccc2)NC(=O)[C@H](Cc2c[nH]c3ccccc23)NC(=O)[C@H](CCC(N)=O)NC1=O (cyclo(FLMQW))
